Test results: publication PMC10613910 (Heliyon, 2023)

Experiments:
[1] = Pharmacokinetics of oral talazoparib in wild-type and ABCB1/ABCG2; type: in vivo, mouse; conditions: talazoparib 0.5 mg/kg p.o.; for Cmax: female, FVB, mouse, plasma, po, 0.5 mg/kg, mean (±SEM)
Procedure, shortened: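 Adult female FVB wild-type or Abcb1a/Abcb1b/Abcg2-deficient mice (12–20 weeks, 4–5 per group) given test compound 0.5 mg/kg by oral gavage; dosing solution 0.1 mg/mL in 10% dimethylacetamide/5% Solutol HS/85% PBS. Blood at 5, 15, 30 min and 1, 2, 4 h, submandibular then retro-orbital (isoflurane), terminal cardiac. Plasma methanol-precipitated, UHPLC-MS/MS with isotope-labelled IS; Cmax visual, AUC(0–4 h) log-linear trapezoidal.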

[2] = system: MDCKII cells overexpressing ABCG2; conditions: cited from earlier work
[3] = Stability of talazoparib in mouse plasma QC samples; type: physicochemical; conditions: for Bench-top stability, mean deviation: ambient temperature (25 °C) for 6 h; for Bench-top stability, mean deviation / Auto-sampler stability, mean deviation / Re-injection stability, mean deviation: N=3; for Auto-sampler stability, mean deviation: auto-sampler at 4 °C for 24 h; for Re-injection stability, mean deviation: reanalyzed after 24 h in auto-sampler at 4 °C
Procedure, shortened: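 Spiked mouse plasma QC at low (1.5 ng/mL) and high (80 ng/mL) levels. Conditions: bench-top at ambient temperature 6 h; extracts held in autosampler at 4 °C 24 h; processed samples re-injected after 24 h at 4 °C; three cycles of −80 °C storage for 12 h with room-temperature thaw. Quantified by UHPLC-MS/MS with isotope-labelled IS; acceptable within 85–115% of nominal.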

[4] = system: ABCG2; conditions: mice with a deficiency of only ABCG2; cited from earlier work
[5] = clinical studies, oral; cited from earlier work
[6] = Influence of novobiocin pretreatment on talazoparib pharmacokinetics in mice; type: in vivo; conditions: female, FVB, mouse, plasma, po, 0.5 mg/kg, mean (±SEM), N=5; for AUC: 0-4 h
Procedure, shortened: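 Female mice aged 12–20 weeks (wild-type FVB or ABCB1A/ABCB1B/ABCG2-null), fasted 2 h. Pretreatment (50 mg/kg in 5% dextrose) or vehicle given by oral gavage 30 min before test compound (0.1 mg/mL in 10% dimethylacetamide/5% Solutol HS/85% PBS). Blood sampled 5 min–4 h. Plasma assayed by UHPLC-MS/MS with isotope-labelled internal standard. Cmax read from the curve; AUC0–4h by log-linear trapezoidal rule.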

[7] = ABCB1/ABCG2(−/−) mice, novobiocin 50 mg/kg p.o. 30 min before talazoparib 0.5 mg/kg p.o.
[8] = wild-type mice, novobiocin 50 mg/kg p.o. 30 min before talazoparib 0.5 mg/kg p.o.

Cn1ncnc1[C@H]1c2n[nH]c(=O)c3cc(F)cc(c23)N[C@@H]1c1ccc(F)cc1 [Talazoparib]
increase in AUC with deficiency of ABCB1 and ABCG2 ([1]; ABCB1/ABCG2(−/−) vs wild-type mice): ~1.3 fold
Cmax ([1]; ABCB1/ABCG2(−/−) mice, N=4): 350 ng/mL
Cmax ([1]; wild-type FVB mice, N=5): 360 ng/mL
levels of talazoparib in cells [2]: unaltered
time stable in mouse plasma samples at room temperature ([3]; bench-top, room temperature, mouse plasma): at least 6 h
auto-sampler and reinjection stability time ([3]; extracted samples at 4 °C in auto-sampler): at least 24 h
stability after repeated freeze and thaw cycles ([3]; mouse plasma samples, three freeze-thaw cycles): remained stable
Bench-top stability, mean deviation ([3]; nominal 1.5 ng/mL, mouse plasma): 2.15%
Auto-sampler stability, mean deviation ([3]; nominal 1.5 ng/mL): −4.34%
Re-injection stability, mean deviation ([3]; nominal 1.5 ng/mL): 0.64%
Bench-top stability, mean deviation ([3]; nominal 80 ng/mL, mouse plasma): −8.09%
Auto-sampler stability, mean deviation ([3]; nominal 80 ng/mL): −5.14%
Re-injection stability, mean deviation ([3]; nominal 80 ng/mL): 0.62%
levels of talazoparib in plasma [4]: unaltered
terminal half-life [5]: ~50 h
AUC [6, 7]: 890 ng·h/mL
AUC [6, 8]: 615 ng·h/mL
Cmax ([6]; ABCB1/ABCG2(−/−) mice, co-treatment none (vehicle), talazoparib 0.5 mg/kg p.o.): 352 ng/mL
Cmax [6, 7]: 449 ng/mL
Cmax ([6]; wild-type mice, co-treatment none (vehicle), talazoparib 0.5 mg/kg p.o.): 472 ng/mL
Cmax [6, 8]: 414 ng/mL
